Consider twelve compounds from ChEMBL document CHEMBL3351863, “Optimization of 2-phenyl-pyrimidine-4-carboxamides towards potent, orally bioavailable and selective P2Y(12) antagonists for inhibition of platelet aggregation” (Bioorg Med Chem Lett, 2014).

The subject of data set [1] is Platelet. The data set can be described thus: Inhibition of ADP-induced platelet aggregation in human platelet rich plasma assessed as remaining activity at 1000 nM by in-vitro light transmission aggregometry assay. The data set is classed as functional. An outline of the steps:
(§1)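 Light transmission aggregometry in human platelet-rich plasma; compound incubated, aggregation triggered with 3 µM ADP; remaining activity (RA) recorded at a single compound level (1000, 500 or 100 nM).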

The target of data set [2] is Voltage-gated inwardly rectifying potassium channel KCNH2 (Homo sapiens, UniProt Q12809). The data set is described as follows: Inhibition of human ERG expressed in HEK cells by patch-clamp assay. To be noted: hek293. The class given is cell-based. (Patch clamp records ionic current or voltage across a cell membrane.)
Voltage-gated inwardly rectifying potassium channel KCNH2, sequence (Q12809 whole entry): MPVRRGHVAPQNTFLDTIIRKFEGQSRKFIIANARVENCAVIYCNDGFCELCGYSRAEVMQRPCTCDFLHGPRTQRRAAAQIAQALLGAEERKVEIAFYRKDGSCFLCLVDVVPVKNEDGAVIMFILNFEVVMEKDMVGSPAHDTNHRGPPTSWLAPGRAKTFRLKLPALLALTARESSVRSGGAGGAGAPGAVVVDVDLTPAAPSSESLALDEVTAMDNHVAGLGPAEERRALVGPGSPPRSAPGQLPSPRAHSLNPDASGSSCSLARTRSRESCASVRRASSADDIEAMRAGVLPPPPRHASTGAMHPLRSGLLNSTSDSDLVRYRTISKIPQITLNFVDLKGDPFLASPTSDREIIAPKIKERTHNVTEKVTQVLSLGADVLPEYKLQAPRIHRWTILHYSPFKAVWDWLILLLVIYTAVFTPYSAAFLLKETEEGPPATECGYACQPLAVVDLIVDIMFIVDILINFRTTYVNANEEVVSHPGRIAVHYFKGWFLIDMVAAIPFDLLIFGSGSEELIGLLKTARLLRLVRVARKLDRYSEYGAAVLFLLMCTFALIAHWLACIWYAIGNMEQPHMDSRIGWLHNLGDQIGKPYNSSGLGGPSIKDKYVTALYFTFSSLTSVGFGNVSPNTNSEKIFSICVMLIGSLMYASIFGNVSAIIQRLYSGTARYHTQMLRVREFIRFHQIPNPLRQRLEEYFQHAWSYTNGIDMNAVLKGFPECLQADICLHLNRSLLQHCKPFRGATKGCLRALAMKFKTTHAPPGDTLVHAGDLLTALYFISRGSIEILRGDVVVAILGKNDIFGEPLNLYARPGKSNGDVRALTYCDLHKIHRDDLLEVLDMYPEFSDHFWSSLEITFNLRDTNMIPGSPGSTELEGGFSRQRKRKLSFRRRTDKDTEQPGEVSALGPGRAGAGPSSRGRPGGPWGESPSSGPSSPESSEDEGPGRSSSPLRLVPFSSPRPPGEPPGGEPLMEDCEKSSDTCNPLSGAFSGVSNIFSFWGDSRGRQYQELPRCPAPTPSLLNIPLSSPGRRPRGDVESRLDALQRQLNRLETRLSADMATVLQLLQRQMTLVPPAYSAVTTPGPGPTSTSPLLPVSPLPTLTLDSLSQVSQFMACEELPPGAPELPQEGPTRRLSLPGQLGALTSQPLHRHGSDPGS
The next data set has as its target P2Y purinoceptor 12 (Homo sapiens, UniProt Q9H244). The data set is described as follows: Displacement of [3H]-2-methyl-thio-adenosine 5'-diphosphate from human recombinant P2Y12 expressed in CHO cell membranes by scintillation counting method. The essentials: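 CHO cells expressing recombinant P2Y₁₂ receptors, incubated with tritium-labeled 2-methyl-thio-adenosine 5'-diphosphate plus test compound; IC₅₀ from displacement curves, each point in triplicate; reference compound run with every compound set, and set re-analyzed if its IC₅₀ fell outside pre-set 95% confidence interval.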

Data set [3] relates to Liver microsome. The data set can be described thus: Metabolic stability assay in rat liver microsomes assessed as parent drug disappearance at 1 uM after 20 mins by HPLC and mass spectrometry method. The data set is classed as ADME. (Liver microsomes are a subcellular fraction often used to study metabolism.)
The target of another data set is Cytochrome P450 2D6 (Homo sapiens, UniProt P10635). The data set can be described thus: Inhibition of CYP2D6 in human liver microsomes assessed as reduction in dextromethorphan-O demethylation. The class given is ADME.
Cytochrome P450 2D6, sequence (P10635 whole entry): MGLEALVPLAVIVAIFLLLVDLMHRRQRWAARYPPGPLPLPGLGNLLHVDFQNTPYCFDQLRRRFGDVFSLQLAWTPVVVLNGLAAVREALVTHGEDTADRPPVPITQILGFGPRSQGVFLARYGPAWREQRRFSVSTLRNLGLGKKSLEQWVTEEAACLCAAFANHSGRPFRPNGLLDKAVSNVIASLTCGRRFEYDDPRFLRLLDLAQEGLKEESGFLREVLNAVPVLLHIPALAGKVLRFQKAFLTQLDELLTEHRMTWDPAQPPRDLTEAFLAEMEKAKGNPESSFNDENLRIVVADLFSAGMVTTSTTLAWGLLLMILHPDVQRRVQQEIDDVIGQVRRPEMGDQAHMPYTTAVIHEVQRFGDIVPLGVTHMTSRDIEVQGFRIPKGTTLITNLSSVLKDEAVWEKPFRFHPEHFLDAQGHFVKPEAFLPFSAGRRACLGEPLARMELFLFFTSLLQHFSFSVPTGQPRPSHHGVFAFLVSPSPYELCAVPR
Data set [4] relates to Platelet. The data set is described as follows: Inhibition of ADP-induced platelet aggregation in human platelet rich plasma assessed as remaining activity at 500 nM by in-vitro light transmission aggregometry assay. The data set is classed as functional. The essentials: as §1
Data set [5] in a line: Solubility in basic pH. The data set is classed as physicochemical.
In data set [6] the test system is Liver microsome. The data set is described as follows: Metabolic stability assay in human liver microsomes assessed as parent drug disappearance at 1 uM after 20 mins by HPLC and mass spectrometry method. The data set is classed as ADME.
Data set [7] in a line: Solubility in neutral pH. The data set is classed as physicochemical.
For data set [8], the target named is T1, Cytochrome P450 3A4 (Homo sapiens, UniProt P08684). The data set can be described thus: Inhibition of CYP3A4 in human liver microsomes assessed as reduction in testosterone 6beta-hydroxylation. The data set is classed as ADME.
T1 sequence (P08684 whole entry): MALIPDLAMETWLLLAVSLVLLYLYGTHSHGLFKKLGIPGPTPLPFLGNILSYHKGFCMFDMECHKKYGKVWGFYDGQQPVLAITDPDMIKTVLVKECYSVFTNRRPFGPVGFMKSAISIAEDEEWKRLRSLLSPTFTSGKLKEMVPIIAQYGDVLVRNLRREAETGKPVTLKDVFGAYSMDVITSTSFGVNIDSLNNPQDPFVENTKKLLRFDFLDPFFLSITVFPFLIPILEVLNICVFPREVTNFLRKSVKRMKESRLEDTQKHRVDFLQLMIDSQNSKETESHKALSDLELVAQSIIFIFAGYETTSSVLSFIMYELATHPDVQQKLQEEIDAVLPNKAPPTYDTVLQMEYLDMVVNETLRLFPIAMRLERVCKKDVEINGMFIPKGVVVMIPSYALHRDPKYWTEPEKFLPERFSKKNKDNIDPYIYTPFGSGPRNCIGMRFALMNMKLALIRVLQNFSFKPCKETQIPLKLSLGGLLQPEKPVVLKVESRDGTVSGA
Data set [9] deals with T1, Cytochrome P450 3A4. The data set can be described thus: Inhibition of CYP3A4 in human liver microsomes assessed as reduction in midazolam 1'-hydroxylation. The data set is classed as ADME.
For another data set, the target named is Cytochrome P450 2C9 (Homo sapiens, UniProt P11712). The data set can be described thus: Inhibition of CYP2C9 in human liver microsomes assessed as reduction in diclofenac 4'-hydroxylation. The class given is ADME.
Cytochrome P450 2C9, sequence (P11712 whole entry): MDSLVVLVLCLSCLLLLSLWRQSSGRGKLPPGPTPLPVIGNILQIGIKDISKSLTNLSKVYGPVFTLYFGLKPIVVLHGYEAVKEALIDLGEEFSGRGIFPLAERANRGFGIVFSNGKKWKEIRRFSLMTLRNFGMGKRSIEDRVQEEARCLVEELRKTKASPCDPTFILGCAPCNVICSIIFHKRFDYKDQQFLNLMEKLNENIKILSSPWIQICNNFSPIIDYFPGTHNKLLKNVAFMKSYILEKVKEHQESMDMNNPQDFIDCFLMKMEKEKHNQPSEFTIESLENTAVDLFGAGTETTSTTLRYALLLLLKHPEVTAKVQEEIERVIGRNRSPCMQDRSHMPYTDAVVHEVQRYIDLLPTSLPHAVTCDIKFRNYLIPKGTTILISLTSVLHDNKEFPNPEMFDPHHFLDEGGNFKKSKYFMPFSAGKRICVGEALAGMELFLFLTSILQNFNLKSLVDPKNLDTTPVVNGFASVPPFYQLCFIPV
For data set [10], the system named is Platelet. The data set is described as follows: Inhibition of ADP-induced platelet aggregation in human platelet rich plasma by in-vitro light transmission aggregometry assay. The class given is functional. To be noted: Homo sapiens, Platelet, Plasma. An outline of the steps: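 Human platelet-rich plasma incubated with compound, aggregation induced by 3 µM ADP and read by light transmission aggregometry; IC₅₀ derived from concentration–response curve.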

A short description of data set [11]: Potency shift, ratio of IC50 for inhibition of ADP-induced platelet aggregation in human platelet rich plasma to IC50 for displacement of [3H]-2-methyl-thio-adenosine 5'-diphosphate from human recombinant P2Y12 expressed in CHO cell membranes. Background: Loss of bound radioactivity is the signal in a displacement assay; it reports binding, not function.
The subject of data set [12] is Platelet. The data set is described as follows: Inhibition of ADP-induced platelet aggregation in human platelet rich plasma assessed as remaining activity at 100 nM by in-vitro light transmission aggregometry assay. The class given is functional. The essentials:
as §1

P2Y purinoceptor 12, sequence (Q9H244 whole entry): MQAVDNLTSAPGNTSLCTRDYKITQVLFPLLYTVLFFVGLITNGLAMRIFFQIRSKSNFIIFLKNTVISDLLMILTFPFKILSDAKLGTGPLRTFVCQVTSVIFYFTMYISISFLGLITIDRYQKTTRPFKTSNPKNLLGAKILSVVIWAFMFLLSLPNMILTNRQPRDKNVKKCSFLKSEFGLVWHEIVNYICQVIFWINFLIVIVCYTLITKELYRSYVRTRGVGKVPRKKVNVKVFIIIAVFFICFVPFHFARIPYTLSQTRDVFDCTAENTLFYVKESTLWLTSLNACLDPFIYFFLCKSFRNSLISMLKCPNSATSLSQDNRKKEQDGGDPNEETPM

One may read the IC50 as the midpoint of a concentration-inhibition curve. Turning to `CCOC(=O)N1CCN(C(=O)[C@H](CCC(=O)O)NC(=O)c2cc(NCCC(=O)O)nc(-c3ccccc3)n2)CC1`, the Activity is on record as above 30% with Platelet [1] and above 60% in the data set with Platelet [4]. Moreover, the “inhibition (INH)” value (in data set [2]; at Cytochrome P450 2D6; at Cytochrome P450 3A4 [8]; on Cytochrome P450 3A4 [9]; on Cytochrome P450 2C9) was “Not Active” in each case. Also, the IC50 on P2Y purinoceptor 12 is 198 nM. Also, the Stability result in the data set with Liver microsome [3] and in the data set on Liver microsome [6] was “Stable” in each case. For the same compound, the solubility result in data set [5] and in data set [7] was “soluble” each time.

For the compound `CCOC(=O)N1CCN(C(=O)[C@H](CCC(=O)O)NC(=O)c2cc(-c3ccccc3)nc(-c3ccccc3)n2)CC1`, the Activity with Platelet [1] was above 30%; in the data set on Platelet [4] it was above 60%. Also, the “inhibition (INH)” value (in data set [2]; on Cytochrome P450 2D6; at Cytochrome P450 3A4 [8]; on Cytochrome P450 3A4 [9]; on Cytochrome P450 2C9) was “Not Active” each time. Further, on P2Y purinoceptor 12, the IC50 turned out to be 64 nM. Moreover, the Stability result with Liver microsome [3] and with Liver microsome [6] was “Stable” each time. In addition, the solubility entry in data set [5] and in data set [7] was “soluble” each time.

On to `CCOC(=O)N1CCN(C(=O)[C@H](CCC(=O)O)NC(=O)c2cc(NC(=O)C3CCCCC3)nc(-c3ccccc3)n2)CC1`, for which the Activity in the data set on Platelet [1] is given as above 30%; in the data set on Platelet [4] it was above 60%. The “inhibition (INH)” value (in data set [2]; at Cytochrome P450 2D6; on Cytochrome P450 3A4 [8]; on Cytochrome P450 3A4 [9]; on Cytochrome P450 2C9) was “Not Active” each time. Moreover, at P2Y purinoceptor 12, the IC50 amounted to 219 nM. For the same compound, the Stability entry in the data set with Liver microsome [3] and in the data set with Liver microsome [6] was “Stable” throughout. Besides, the solubility result in [5] and in data set [7] was “soluble” in each case.

For the compound `CCOC(=O)N1CCN(C(=O)[C@H](CCC(=O)O)NC(=O)c2cc(-c3ccsc3)nc(-c3ccccc3)n2)CC1`, the Activity in the data set on Platelet [1] is above 30%; with Platelet [4], above 60%. Moreover, the “inhibition (INH)” value (in data set [2]; at Cytochrome P450 2D6; at Cytochrome P450 3A4 [8]; at Cytochrome P450 3A4 [9]; at Cytochrome P450 2C9) was “Not Active” each time. For the same compound, the concentration for half-maximal inhibition (IC50) on P2Y purinoceptor 12 came out at 11 nM. The Stability entry in the data set with Liver microsome [3] and in the data set with Liver microsome [6] was “Stable” throughout. The solubility entry in [5] and in data set [7] was “soluble” throughout.

Turning to `CCOC(=O)N1CCN(C(=O)[C@H](CCC(=O)O)NC(=O)c2cc(N3CCC(N)C3)nc(-c3ccccc3)n2)CC1` (stereo not given in full), the IC50 with Platelet [10] was determined as 86 nM; on P2Y purinoceptor 12, 76 nM. Besides, the “inhibition (INH)” value (in data set [2]; on Cytochrome P450 2D6; at Cytochrome P450 3A4 [8]; at Cytochrome P450 3A4 [9]; on Cytochrome P450 2C9) was “Not Active” throughout. For the same compound, the Stability result in the data set on Liver microsome [3] and in the data set on Liver microsome [6] was “Stable” in each case. Further, the Activity in the data set on Platelet [4] is reported as below 30%; with Platelet [12], below 70%. Besides, the solubility entry in [5] and in [7] was “soluble” each time. In addition, in [11], the “Ratio IC50” value is recorded as 1.1.

In the case of `CCOC(=O)N1CCN(C(=O)[C@H](CCC(=O)O)NC(=O)c2cc([C@H]3C[C@@H]3CO)nc(-c3ccccc3)n2)CC1` (racemic), the IC50 was 71 nM in the data set on Platelet [10] and 23 nM on P2Y purinoceptor 12. The “inhibition (INH)” value (in [2]; on Cytochrome P450 2D6; on Cytochrome P450 3A4 [8]; at Cytochrome P450 3A4 [9]; on Cytochrome P450 2C9) was “Not Active” in each case. Also, the Stability entry in the data set with Liver microsome [3] and with Liver microsome [6] was “Stable” each time. Further, the Activity in the data set on Platelet [4] is below 30%; with Platelet [12], below 70%. Further, the solubility result in data set [5] and in data set [7] was “soluble” in each case. Moreover, the “Ratio IC50” value in [11] was determined as 3.1.

`CCOC(=O)N1CCN(C(=O)[C@H](CCC(=O)O)NC(=O)c2cc(N3CC[C@@H](O)C3)nc(-c3ccccc3)n2)CC1`: the IC50 came out at 99 nM with Platelet [10] and 52 nM at P2Y purinoceptor 12. The “inhibition (INH)” value (in data set [2]; at Cytochrome P450 2D6; at Cytochrome P450 3A4 [8]; on Cytochrome P450 3A4 [9]; on Cytochrome P450 2C9) was “Not Active” each time. Also, the Stability entry with Liver microsome [3] and with Liver microsome [6] was “Stable” each time. The Activity with Platelet [4] is given as below 30%; in the data set with Platelet [12], below 70%. Besides, the solubility entry in data set [5] and in data set [7] was “soluble” each time. Also, the “Ratio IC50” value in data set [11] was 1.9.

For `CCOC(=O)N1CCN(C(=O)[C@H](CCC(=O)O)NC(=O)c2cc(-c3ccncc3)nc(-c3ccccc3)n2)CC1`, the Activity in the data set with Platelet [1] is recorded as above 30%; in the data set on Platelet [4], above 60%. The “inhibition (INH)” value (in data set [2]; on Cytochrome P450 2D6; on Cytochrome P450 3A4 [8]; at Cytochrome P450 3A4 [9]; on Cytochrome P450 2C9) was “Not Active” throughout. Besides, the IC50 at P2Y purinoceptor 12 was found to be 53 nM. The Stability result in the data set with Liver microsome [3] and with Liver microsome [6] was “Stable” throughout. For the same compound, the solubility result in data set [5] and in [7] was “soluble” in each case.

As to `CCOC(=O)N1CCN(C(=O)[C@H](CCC(=O)O)NC(=O)c2cc(NC(C)CO)nc(-c3ccccc3)n2)CC1` (stereo not given in full), the IC50 in the data set with Platelet [10] turned out to be 55 nM; on P2Y purinoceptor 12 it was 56 nM. Also, the “inhibition (INH)” value (in data set [2]; at Cytochrome P450 2D6; at Cytochrome P450 3A4 [8]; at Cytochrome P450 3A4 [9]; on Cytochrome P450 2C9) was “Not Active” throughout. For the same compound, the Stability entry in the data set on Liver microsome [3] and in the data set with Liver microsome [6] was “Stable” throughout. For the same compound, the figures for the Activity in the data set on Platelet [4] and with Platelet [12] were below 30% and below 70%, respectively. For the same compound, the solubility result in data set [5] and in [7] was “soluble” in each case. In addition, the “Ratio IC50” value in data set [11] is 0.98.

With `CCOC(=O)N1CCN(C(=O)[C@H](CCC(=O)O)NC(=O)c2cc(C(C)(C)CO)nc(-c3ccccc3)n2)CC1`, the IC50 in the data set on Platelet [10] was 121 nM; on P2Y purinoceptor 12, 21 nM. For the same compound, the “inhibition (INH)” value (in data set [2]; on Cytochrome P450 2D6; on Cytochrome P450 3A4 [8]; on Cytochrome P450 3A4 [9]; on Cytochrome P450 2C9) was “Not Active” each time. Further, the Stability entry in the data set with Liver microsome [3] and in the data set with Liver microsome [6] was “Stable” in each case. The Activity in the data set with Platelet [4] is below 30%; in the data set on Platelet [12], below 70%. The solubility entry in data set [5] and in data set [7] was “soluble” in each case. Besides, the “Ratio IC50” value in [11] came out at 5.8.

For the compound `CCOC(=O)N1CCN(C(=O)[C@H](CCC(=O)O)NC(=O)c2cc(N3CCCC(O)C3)nc(-c3ccccc3)n2)CC1` (stereo not given in full), the IC50 is 73 nM in the data set on Platelet [10] and 21 nM at P2Y purinoceptor 12. The “inhibition (INH)” value (in data set [2]; on Cytochrome P450 2D6; at Cytochrome P450 3A4 [8]; at Cytochrome P450 3A4 [9]; at Cytochrome P450 2C9) was “Not Active” in each case. The Stability entry in the data set with Liver microsome [3] and in the data set on Liver microsome [6] was “Stable” each time. Moreover, the Activity is on record as below 30% in the data set with Platelet [4] and below 70% in the data set with Platelet [12]. The solubility entry in data set [5] and in data set [7] was “soluble” in each case. The “Ratio IC50” value in [11] is given as 3.5.

For `CCOC(=O)N1CCN(C(=O)[C@H](CCC(=O)O)NC(=O)c2cc(-c3cn[nH]c3)nc(-c3ccccc3)n2)CC1`, the figures for the Activity with Platelet [1] and in the data set with Platelet [4] were above 30% and above 60%, respectively. For the same compound, the “inhibition (INH)” value (in data set [2]; at Cytochrome P450 2D6; at Cytochrome P450 3A4 [8]; at Cytochrome P450 3A4 [9]; on Cytochrome P450 2C9) was “Not Active” in each case. Besides, the Stability result in the data set with Liver microsome [3] and in the data set with Liver microsome [6] was “Stable” throughout. Further, the solubility result in data set [5] and in data set [7] was “soluble” each time.
